Source: ChEMBL document CHEMBL1157379, “Transcriptional response of Candida parapsilosis following exposure to farnesol” (2007)
Calls of active or inactive are those of the source. The calls are words filed in the database; no cut-off is given here.

Experiments:
Candida parapsilosis [1] = experiment: Decrease in RLM1 gene expression in Candida parapsilosis CLIB214 at 50 uM after 2 hrs by microarray based transcriptional profiling relative to control; format: functional
In short: (§1)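 Strain CLIB214 grown overnight in YPD at 30°C, diluted to A600 0.2 in fresh YPD at 30°C. After 4 h (A600 0.8), farnesol (40 mM methanol stock) added to 50 μM final, or an equal methanol volume as control; cells harvested 2 h later. RNA was accepted only with a 28S/18S ratio of 1.6–2.2. Cy3/Cy5-dCTP-labelled cDNA was made from 25 μg total RNA. Hybridisation was to duplicate-spotted 68-mer oligo arrays (3,849 genes) at 42°C for about 16 h. Six individual comparisons.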

Candida parapsilosis [2] = experiment: Increase in GenBank accession number NP_983467.1 expression in Candida parapsilosis CLIB214 at 50 uM after 2 hrs by microarray based transcriptional profiling relative to control; format: functional
In short: (§2)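 Strain grown overnight in YPD at 30°C, diluted to A600 0.2 in YPD at 30°C; farnesol (40 mM methanol stock) added at 4 h (A600 0.8), final 50 μM; methanol-only control. Cells collected 2 h later for RNA. Labelled cDNA from 25 μg total RNA (Cy3/Cy5-dCTP) hybridized to 68-mer oligo arrays at 42°C ~16 h; six individual comparisons analysed statistically.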

Candida parapsilosis [3] = experiment: Decrease in CGD gene ortholog accession number orf19.6281 expression in Candida parapsilosis CLIB214 at 50 uM after 2 hrs by microarray based transcriptional profiling relative to control; format: functional
In short: (§3)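 Cells in YPD at 30°C treated with 50 μM farnesol at 4 h, with a methanol control. RNA harvested 2 h later and kept only if 28S/18S ratio was 1.6–2.2 with no degradation. 25 μg total RNA oligo-dT primed and labeled with Cy3/Cy5-dCTP. Labeled cDNA hybridized about 16 h at 42°C to duplicate-spotted 68-mer oligo arrays. Six individual comparisons analyzed statistically.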

Candida parapsilosis [4] = experiment: Increase in ARP3 gene expression in Candida parapsilosis CLIB214 at 50 uM after 2 hrs by microarray based transcriptional profiling relative to control; format: functional; in short: as §1
Candida parapsilosis [5] = experiment: Increase in NIT2 gene expression in Candida parapsilosis CLIB214 at 50 uM after 2 hrs by microarray based transcriptional profiling relative to control; format: functional; in short: as §2
Candida parapsilosis [6] = experiment: Increase in CGD gene ortholog accession number orf19.1230 expression in Candida parapsilosis CLIB214 at 50 uM after 2 hrs by microarray based transcriptional profiling relative to control; format: functional; in short: as §1
Candida parapsilosis [7] = experiment: Increase in HAS1 gene expression in Candida parapsilosis CLIB214 at 50 uM after 2 hrs by microarray based transcriptional profiling relative to control; format: functional; in short: as §2
Candida parapsilosis [8] = experiment: Increase in ELF1 gene expression in Candida parapsilosis CLIB214 at 50 uM after 2 hrs by microarray based transcriptional profiling relative to control; format: functional; in short: as §2
Candida parapsilosis [9] = experiment: Decrease in CGD gene ortholog accession number orf19.4947 expression in Candida parapsilosis CLIB214 at 50 uM after 2 hrs by microarray based transcriptional profiling relative to control; format: functional; in short: as §3
Candida parapsilosis [10] = experiment: Increase in CGD gene ortholog accession number orf19.1026 expression in Candida parapsilosis CLIB214 at 50 uM after 2 hrs by microarray based transcriptional profiling relative to control; format: functional; in short: as §1
Candida parapsilosis [11] = experiment: Increase in ACC1 gene expression in Candida parapsilosis CLIB214 at 50 uM after 2 hrs by microarray based transcriptional profiling relative to control; format: functional; in short: as §1
Candida parapsilosis [12] = experiment: Antifungal activity against Candida parapsilosis CLIB214 assessed as growth inhibition at 10 to 20 uM added 4 hrs after […] growth; format: functional, organism-based
Candida parapsilosis [13] = experiment: Antifungal activity against Candida parapsilosis CLIB214 assessed as growth inhibition at 50 uM added 4 hrs after […] growth; format: functional, organism-based
In short: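 C. parapsilosis CLIB214 grown overnight in YPD at 30°C, diluted to A600 0.2 in fresh YPD, grown 4 h (A600 0.8), then farnesol added at final 10, 20, 50 or 100 μM from a 40 mM methanol stock. Methanol-only controls. Growth followed by A600 or by cell counting with a particle counter.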

Candida parapsilosis [14] = experiment: Antifungal activity against Candida parapsilosis CLIB214 assessed as induction of cell death at 50 uM added 4 hrs after […] growth after 2 hrs by propidium iodide staining method; format: functional
In short: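 After 2 h exposure to 50 μM farnesol (methanol stock; methanol-only control), cells were washed twice in PBS and stained with propidium iodide at 10 μg ml−1 in PBS for 5 min. Dead-cell percentage was scored by fluorescence microscopy (Texas Red filter), counting at least 150 cells in each of three independent experiments.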

Candida parapsilosis [15] = experiment: Decrease in CGD gene ortholog accession number orf19.672 expression in Candida parapsilosis CLIB214 at 50 uM after 2 hrs by microarray based transcriptional profiling relative to control; format: functional; in short: as §1
Candida parapsilosis [16] = experiment: Increase in CDC20 gene expression in Candida parapsilosis CLIB214 at 50 uM after 2 hrs by microarray based transcriptional profiling relative to control; format: functional; in short: as §1
Candida parapsilosis [17] = experiment: Decrease in CGD gene ortholog accession number orf19.5683 expression in Candida parapsilosis CLIB214 at 50 uM after 2 hrs by microarray based transcriptional profiling relative to control; format: functional; in short: as §3
Candida parapsilosis [18] = experiment: Decrease in RIA1 gene expression in Candida parapsilosis CLIB214 at 50 uM after 2 hrs by microarray based transcriptional profiling relative to control; format: functional; in short: as §1
Candida parapsilosis [19] = experiment: Antifungal activity against Candida parapsilosis CLIB214 assessed as growth inhibition at 50 uM added after 6 hrs of bacterial growth measured after 2 hrs; format: functional; conditions: Lodderomyces parapsilosis
In short: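 Overnight YPD culture at 30°C diluted to A600 0.2 in YPD. Farnesol added to 50 μM final at 2, 4, 6 or 8 h of growth (A600 about 0.8 at 4 h, 2.3 at 6 h, 6 at 8 h). Growth compared with methanol controls by A600 or cell counts.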

Candida parapsilosis [20] = experiment: Decrease in PCL7 gene expression in Candida parapsilosis CLIB214 at 50 uM after 2 hrs by microarray based transcriptional profiling relative to control; format: functional; in short: as §1
Candida parapsilosis [21] = experiment: Decrease in CGD gene ortholog accession number orf19.3051 expression in Candida parapsilosis CLIB214 at 50 uM after 2 hrs by microarray based transcriptional profiling relative to control; format: functional; in short: as §3
Candida parapsilosis [22] = experiment: Effect on GAD1 gene expression in Candida parapsilosis CLIB214 by microarray based transcriptional profiling; format: functional, organism-based; in short: as §1
Candida parapsilosis [23] = experiment: Increase in KEX2 gene expression in Candida parapsilosis CLIB214 at 50 uM after 2 hrs by microarray based transcriptional profiling relative to control; format: functional; in short: as §2
Candida parapsilosis [24] = experiment: Decrease in CGD gene ortholog accession number orf19.4210 expression in Candida parapsilosis CLIB214 at 50 uM after 2 hrs by microarray based transcriptional profiling relative to control; format: functional; in short: as §3
Candida parapsilosis [25] = experiment: Increase in CGD gene ortholog accession number orf19.3544 expression in Candida parapsilosis CLIB214 at 50 uM after 2 hrs by microarray based transcriptional profiling relative to control; format: functional; in short: as §1
Candida parapsilosis [26] = experiment: Increase in CGD gene ortholog accession number orf19.7270 expression in Candida parapsilosis CLIB214 at 50 uM after 2 hrs by microarray based transcriptional profiling relative to control; format: functional; in short: as §1

## CC(C)=CCC/C(C)=C/CC/C(C)=C/CO [FARNESOL]
Candida parapsilosis [1]
  fold change (FC): 1.6
Candida parapsilosis [2]
  fold change (FC): 3.16
Candida parapsilosis [3]
  fold change (FC): 1.72
Candida parapsilosis [4]
  fold change (FC): 1.67
Candida parapsilosis [5]
  fold change (FC): 1.86
Candida parapsilosis [6]
  fold change (FC): 1.53
Candida parapsilosis [7]
  fold change (FC): 1.7
Candida parapsilosis [8]
  fold change (FC): 2.16
Candida parapsilosis [9]
  fold change (FC): 1.58
Candida parapsilosis [10]
  fold change (FC): 1.55
Candida parapsilosis [11]
  fold change (FC): 1.59
Candida parapsilosis [12]
  Activity: inactive
Candida parapsilosis [13]
  Activity: Active
Candida parapsilosis [14]
  Activity: 20%
Candida parapsilosis [15]
  fold change (FC): 1.77
Candida parapsilosis [16]
  fold change (FC): 1.51
Candida parapsilosis [17]
  fold change (FC): 1.51
Candida parapsilosis [18]
  fold change (FC): 1.65
Candida parapsilosis [19]
  inhibition at 50 µM: 40.5%
Candida parapsilosis [20]
  fold change (FC): 1.75
Candida parapsilosis [21]
  fold change (FC): 1.67
Candida parapsilosis [22]
  Activity: inactive
Candida parapsilosis [23]
  fold change (FC): 1.57
Candida parapsilosis [24]
  fold change (FC): 1.79
Candida parapsilosis [25]
  fold change (FC): 1.87
Candida parapsilosis [26]
  fold change (FC): 1.67
